Measured values reported in ChEMBL document CHEMBL4219033, “Anticancer activity profiling of parthenolide analogs generated via P450-mediated chemoenzymatic synthesis” (2018).

Experiments:
Assay type in all cases: functional
JeKo-1 [1] = assay: Cytotoxicity against human JeKo1 cells assessed as cell viability after 24 hrs by MTT assay; conditions: JeKo-1, 24 h, read-out: LC50 (the source's name)
How it was run: (§1)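 Suspension cells grown in α-MEM with 10% FBS and penicillin-streptomycin, seeded at 30,000 cells/well in phenol red-free medium and held 15 h before treatment. Compounds diluted from 10 mM DMSO stocks, final 1% DMSO, for 24 h. MTT (5 mg/ml stock) added directly for 3 h at 37 °C, then centrifugation, DMSO solubilization, OD 550 nm. LC50 from dose-response curves normalized to vehicle.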

A549 [2] = assay: Cytotoxicity against human A549 cells assessed as cell viability at 10 uM after 24 hrs by MTT assay relative to control; conditions: A549, 24 h, read-out: Activity
How it was run: (§2)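 Adherent lines in DMEM plus 10% FBS and penicillin-streptomycin, 37 °C, 5% CO2, lifted with Accutase. Seeded at 500–10,000 cells/well and rested 15 h. Compounds from 10 mM DMSO stocks dosed at 10 µM final, 1% DMSO final, n = 5, for 24 h. Medium then swapped for 1 mg/ml MTT in phenol-red-free medium for 3 h at 37 °C. Formazan dissolved in DMSO, OD read at 550 nm. Viability normalised to 1% DMSO vehicle control.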

PC-3 [3] = assay: Cytotoxicity against human PC3 cells assessed as cell viability at 10 uM after 24 hrs by MTT assay relative to control; conditions: PC-3, 24 h, read-out: Activity; how it was run: as §2
PC-3 [4] = assay: Cytotoxicity against human PC3 cells assessed as cell viability after 24 hrs by MTT assay; conditions: PC-3, 24 h, read-out: LC50 (the source's name)
How it was run: (§3)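 Adherent cells grown in DMEM with 10% FBS and penicillin-streptomycin, dissociated with Accutase, seeded at 500–10,000 cells/well and held 15 h before treatment. Compounds diluted from 10 mM DMSO stocks, final 1% DMSO, for 24 h at 37 °C, 5% CO2. Medium replaced with 1 mg/ml MTT for 3 h, formazan dissolved in DMSO, OD 550 nm. LC50 from dose-response curves normalized to 1% DMSO vehicle.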

JeKo-1 [5] = assay: Cytotoxicity against human JeKo1 cells assessed as cell viability at 2 uM after 24 hrs by MTT assay relative to control; conditions: JeKo-1, 24 h, read-out: Activity
How it was run: (§4)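 Suspension lines grown in α-MEM plus 10% FBS and penicillin-streptomycin, 37 °C, 5% CO2. Seeded at 30,000 cells/well in phenol-red-free α-MEM and rested 15 h. Exposed to 10 µM, or 2 µM in the lower-dose repeat, at 1% DMSO final for 24 h. 5 mg/ml MTT added directly for 3 h at 37 °C. Plates spun, formazan dissolved in DMSO, OD read at 550 nm. Viability relative to vehicle.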

HCT-116 [6] = assay: Cytotoxicity against human HCT116 cells assessed as cell viability at 10 uM after 24 hrs by MTT assay relative to control; conditions: HCT-116, 24 h, read-out: Activity; how it was run: as §2
SJSA-1 [7] = assay: Cytotoxicity against human SJSA1 cells assessed as cell viability at 10 uM after 24 hrs by MTT assay relative to control; conditions: SJSA-1, 24 h, read-out: Activity; how it was run: as §2
HeLa [8] = assay: Cytotoxicity against human HeLa cells assessed as cell viability after 24 hrs by MTT assay; conditions: read-out: LC50 (the source's name); how it was run: as §3
MDA-MB-231 [9] = assay: Cytotoxicity against human MDA-MB-231 cells assessed as cell viability at 10 uM after 24 hrs by MTT assay relative to control; conditions: MDA-MB-231, 24 h, read-out: Activity; how it was run: as §2
Jurkat [10] = assay: Cytotoxicity against human Jurkat cells assessed as cell viability after 24 hrs by MTT assay; conditions: read-out: LC50 (the source's name); how it was run: as §1
SK-MEL-2 = assay: Cytotoxicity against human SK-MEL-2 cells assessed as cell viability at 10 uM after 24 hrs by MTT assay relative to control; conditions: SK-MEL-2, 24 h, read-out: Activity; how it was run: as §2
HeLa [11] = assay: Cytotoxicity against human HeLa cells assessed as cell viability at 10 uM after 24 hrs by MTT assay relative to control; conditions: read-out: Activity; how it was run: as §2
SK-N-MC [12] = assay: Cytotoxicity against human SK-N-MC cells assessed as cell viability after 24 hrs by MTT assay; conditions: read-out: LC50 (the source's name); how it was run: as §3
Jurkat [13] = assay: Cytotoxicity against human Jurkat cells assessed as cell viability at 2 uM after 24 hrs by MTT assay relative to control; conditions: read-out: Activity; how it was run: as §4
HCT-116 [14] = assay: Cytotoxicity against human HCT116 cells assessed as cell viability after 24 hrs by MTT assay; conditions: HCT-116, 24 h, read-out: LC50 (the source's name); how it was run: as §3
JeKo-1 [15] = assay: Cytotoxicity against human JeKo1 cells assessed as cell viability at 10 uM after 24 hrs by MTT assay relative to control; conditions: JeKo-1, 24 h, read-out: Activity; how it was run: as §4
A549 [16] = assay: Cytotoxicity against human A549 cells assessed as cell viability after 24 hrs by MTT assay; conditions: A549, 24 h, read-out: LC50 (the source's name); how it was run: as §3
MDA-MB-231 [17] = assay: Cytotoxicity against human MDA-MB-231 cells assessed as cell viability after 24 hrs by MTT assay; conditions: MDA-MB-231, 24 h, read-out: LC50 (the source's name); how it was run: as §3
Jurkat [18] = assay: Cytotoxicity against human Jurkat cells assessed as cell viability at 10 uM after 24 hrs by MTT assay relative to control; conditions: read-out: Activity; how it was run: as §4
SJSA-1 [19] = assay: Cytotoxicity against human SJSA1 cells assessed as cell viability after 24 hrs by MTT assay; conditions: SJSA-1, 24 h, read-out: LC50 (the source's name); how it was run: as §3
SK-N-MC [20] = assay: Cytotoxicity against human SK-N-MC cells assessed as cell viability at 10 uM after 24 hrs by MTT assay relative to control; conditions: read-out: Activity; how it was run: as §2

| Structure (SMILES) | viability at 10 µM (A549 [2]) [%] | viability at 10 µM (PC-3 [3]) [%] | CC50 (PC-3 [4]) [µM] | viability at 2 µM (JeKo-1 [5]) [%] | viability at 10 µM (HCT-116 [6]) [%] | viability at 10 µM (SJSA-1 [7]) [%] | CC50 (HeLa [8]) [µM] | viability at 10 µM (MDA-MB-231 [9]) [%] | viability at 10 µM (SK-MEL-2) [%] | viability at 10 µM (HeLa [11]) [%] | viability at 2 µM (Jurkat [13]) [%] | CC50 (HCT-116 [14]) [µM] | viability at 10 µM (JeKo-1 [15]) [%] | viability at 10 µM (Jurkat [18]) [%] | viability at 10 µM (SK-N-MC [20]) [%] | other results |
| --- | --- | --- | --- | --- | --- | --- | --- | --- | --- | --- | --- | --- | --- | --- | --- | --- |
| C=C1C(=O)O[C@@H]2[C@H]3O[C@]3(C)CC/C=C(/COC(=O)c3cc(C(F)(F)F)cc(C(F)(F)F)c3)CC[C@@H]12 | 29.6 | 3.7 | 4.7 | 64.3 | 15.5 | 23.1 | 1.5 | 8 | 28.6 | 3.9 | 70 | 5.7 | 4.8 | 5.7 | 3.2 | CC50 (JeKo-1 [1]): 1.7 µM; CC50 (Jurkat [10]): 1.9 µM; CC50 (SK-N-MC [12]): 0.6 µM; CC50 (A549 [16]): 4.9 µM; CC50 (MDA-MB-231 [17]): 6.2 µM; CC50 (SJSA-1 [19]): 6.4 µM |
| C=C1C(=O)O[C@@H]2[C@H]3O[C@]3(C)CC/C=C(/COC(=O)Nc3ccc(F)cc3F)CC[C@@H]12 | 70.6 | 89.8 |  | 78.3 | 33.2 | 100 |  | 88.5 | 84.5 | 89.7 | 86.2 |  | -2.1 | 0 | 95.6 | CC50 (JeKo-1 [1]): 6.7 µM |
| C=C1C(=O)O[C@@H]2[C@H]3O[C@]3(C)CC/C=C(/COC(=O)Nc3ccc([N+](=O)[O-])cc3)CC[C@@H]12 | 60 | 17.7 | 5.7 | 80 | 1.6 | 44.5 | 1.7 | 41.3 | 40.4 | 5.4 | 79 | 7.8 | -0.1 | 0 | 23.3 |  |
| C=C1C(=O)O[C@@H]2[C@H]3O[C@]3(C)CC/C=C(/C)[C@@H](OC(=O)Nc3ccc(F)cc3F)C[C@@H]12 | 68.9 | 82.8 |  | 80.4 | 17.6 | 100 |  | 96.4 | 85.8 | 76.3 | 85.8 | 11.8 | -2.6 | 0 | 91.3 |  |
| C=C1C(=O)O[C@@H]2[C@H]3O[C@]3(C)CC/C=C(/C)[C@@H](OC(=O)Nc3cc(C(F)(F)F)cc(C(F)(F)F)c3)C[C@@H]12 | 54.3 | 38.7 |  | 76.4 | 10.8 | 68.2 |  | 16.7 | 57 | 20.2 | 68.9 | 7.9 | -1 | 0 | 18.5 | CC50 (JeKo-1 [1]): 3.5 µM; CC50 (Jurkat [10]): 2.8 µM; CC50 (MDA-MB-231 [17]): 7.2 µM |
| C=C1C(=O)O[C@@H]2[C@H]3O[C@]3(C)CC/C=C(/C)[C@@H](OC(=O)c3ccc(C(F)(F)F)cc3C(F)(F)F)C[C@@H]12 | 33.7 | 6.4 | 5.3 | 105 | 20.8 | 26.5 | 2.1 | 19.2 | 61.4 | 10.7 | 83.2 |  | 5.7 | 0 | 11.5 | CC50 (SK-N-MC [12]): 5.7 µM; CC50 (MDA-MB-231 [17]): 5.7 µM |
| C=C1C(=O)O[C@@H]2[C@H]3O[C@]3(C)CC/C=C(/C)[C@@H](OC(=O)c3cc(-c4ccc(Cl)cc4)on3)C[C@@H]12 | 98.4 | 71.7 |  | 96.9 | 14.2 | 92.7 |  | 84.7 | 85.8 | 63.5 | 95.7 | 8.3 | -2.7 | 0 | 70.7 |  |
| C=C1C(=O)O[C@@H]2[C@H]3O[C@]3(C)CC/C=C(/C)[C@@H](OC(=O)c3ccc4ccccc4c3)C[C@@H]12 | 95.8 | 83.4 |  | 97 | 100 | 100 |  | 100 | 98.7 | 88.8 | 83.4 |  | 71.9 | 86.1 | 96.8 |  |
| C=C1C(=O)O[C@@H]2[C@H]3O[C@]3(C)CC/C=C(/C)[C@@H](OC(C(=O)OCC)c3ccccc3)C[C@@H]12 (stereo partly drawn) | 60.7 | 78.9 |  | 76.6 | 46.2 | 100 |  | 90 | 72.5 | 77.5 | 85.9 |  | -2.9 | 0 | 100 |  |
| C=C1C(=O)O[C@@H]2[C@H]3O[C@]3(C)CC/C=C(/COC(=O)c3coc(-c4ccc(Br)cc4)c3)CC[C@@H]12 | 74.8 | 65.9 |  | 100 | 11.8 | 47.7 |  | 91 | 78.8 | 57.6 | 89 | 11.8 | 7.4 | 0 | 66.1 |  |
| C=C1C(=O)O[C@@H]2[C@H]3O[C@]3(C)CC/C=C(/COC(=O)c3ccc(C(F)(F)F)cc3C(F)(F)F)CC[C@@H]12 | 45.1 | 4 | 6.7 | 80.9 | 15.1 | 17.8 | 2.9 | 20.7 | 62 | 11.3 | 89 | 8.2 | -2.2 | 0 | 18.7 | CC50 (SK-N-MC [12]): 5.6 µM; CC50 (SJSA-1 [19]): 7.7 µM |
| C=C1C(=O)O[C@@H]2[C@H]3O[C@]3(C)CC/C=C(/C)[C@@H](OC(=O)Nc3ccc([N+](=O)[O-])cc3)C[C@@H]12 | 83.3 | 94.1 |  | 84.1 | 38 | 100 |  | 98.6 | 75.2 | 78 | 78.9 |  | 0 | 0.2 | 92.4 |  |
